FN deposition inh = fibronectin deposition inhibition. AH1F fibroblasts, Alexa488-fibronectin deposition fluorescence, overnight. inhibition, % at 12.6 µM. 350,000 compounds, 0.086% hits. AID 743247;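 active = mean inhibition across replicates of 30% or more, regardless of how many single replicates reach that level; inconclusive = mean under 30% yet at least half of replicates reach 30%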;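 note: positive control wells lacked labelled fibronectin entirely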
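Schedule: 1 h cell adhesion before compound, then overnight fibronectin incubation; test system: AH1F fibroblast monolayer depositing Alexa488-labelled fibronectin into matrix; quantity: 10000 AH1F cells per well; probe or stimulus: fluorescent fibronectin at 24 nM final; signal: fluorescence, ex 485 nm, em 525 nm; evaluation: percent inhibition as loss of matrix-bound fibronectin fluorescence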
EWS-Fli inh = EWS/Fli transcriptional activity inhibition. A673 NR0B1-luciferase reporter, viability-normalised. inhibition, % at 12.6 µM. 350,000 compounds, 0.67% hits;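 active = mean inhibition of at least 50% after viability correction, with every replicate also passing that limit; inconclusive = mean reaches 50% but only one of two replicates passes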;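 note: firefly luciferase signal divided by Alamar Blue viability fluorescence both relative to DMSO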
XiGFP reactiv = reactivates the inactive X chromosome in mouse fibroblasts; XiGFP mouse fibroblasts, % GFP-positive cells imaging, 3 d; cells co-treated with 5-aza-dC sensitizer; scaled so ellipticine positive control = 100%; activation, % at 7.58 µM; 360,000 compounds, 0.055% hits;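 active = mean normalized replicate activation at least 10% and every replicate at or above 10%; inconclusive = only one of the two criteria met; inactive = mean below 10% and not all replicates reach 10%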;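 note: 0% = median of on-plate neutral control wells and 100% = ellipticine 6 µM median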
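Material: XiGFP fibroblasts, SV40-immortalized; Buffer or medium: DMEM containing 5-aza-dC; Compound dosing: single point; Times: 3 days compound exposure.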
TROY NFkB inh = blocks TROY-dependent signaling in reporter cells. Q293 LMP1-TROYcd NF-kB luciferase reporter, 4 h. inhibition, % at 10 µM. 360,000 compounds, 0.98% hits;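 active = compounds whose plate-normalised and pattern-corrected inhibition of the luciferase reporter signal at the single screening dose is 50% or more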
TWEAK-Fn14 inh = blocks TWEAK-Fn14 interaction in a reporter cell assay. TWEAK-stimulated Fn14 reporter cells, luciferase luminescence, 8 h. inhibition, % at 10 µM. 360,000 compounds, 2% hits; in the data active = inhibition above about 50%
LGR2 inh = blocks bursicon-induced cAMP signaling via Drosophila LGR2; HEK293 LGR2, CRE-luciferase, bursicon-stimulated, 4 h; inhibition, % at 9.99 µM; 380,000 compounds, 0.35% hits; AID 720647;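 active = drop in luminescence signal, shown as inhibition above about 50% in the replicate tests, limit read from the data, passing the limit was not always enough; inconclusive = probably only some replicates passing the limit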;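 note: agonist challenge used bursicon conditioned medium at about half maximal strength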
An asterisk follows results filed as active; ? = inconclusive; . = no result shown; ! = not confirmed by another sample. Most compounds without a hit are left out; they make up all but 2.3% or so of the library.

SMILES | FN deposition inh | EWS-Fli inh | XiGFP reactiv | TROY NFkB inh | TWEAK-Fn14 inh | LGR2 inh
O=C(Cc1ccncc1)N1CCCCN2[C@@H](CO)[C@@H](c3ccc(C#Cc4ccccc4F)cc3)[C@@H]2C1 | 8 | -10 | 0 | . | . | 10
CCCCn1c(=O)c(C(=O)Nc2ccccc2S(N)(=O)=O)c(O)c2ccccc21 | . | . | . | 8 | 15 | .
CC(=O)O[C@H]1[C@H]2O[C@]23[C@@H]2CC[C@]4(O)C[C@@H](O)CC[C@]4(C)C2CC[C@]3(C)[C@H]1c1ccc(=O)oc1 (stereo not given in full) | . | . | . | 56* | 83* | .
COc1cccc(-n2c(C)nc3ccccc3c2=O)c1 | 0 | . | . | -19 | 67* | .
COc1ccc(CCn2c(O)c(C=Nc3ccc(F)cc3)c(=O)[nH]c2=O)cc1OC | -5 | 1 | 0 | 35 | -5 | 5
O=C(c1ccc(Cl)cc1)C12CN3CN(CN(C3)C1)C2 | . | . | . | . | 63* | .
O=C1NC(=O)N(c2ccccc2)C(=O)/C1=C/C=C/c1ccco1 | -16 | 60* | 0 | 13 | 14 | -9
COC(=O)[C@@H]1[C@@H](CO)[C@@H]2Cn3c(ccc(-c4cccnc4)c3=O)[C@H]1N2S(=O)(=O)c1ccccc1F | . | -4 | 0 | . | . | -5
C/C=C/c1ccc([C@H]2[C@@H](CO)N3CCCCN(C(=O)Cc4ccncc4)C[C@H]23)cc1 | . | 4 | 0 | . | . | 8
CC(C)=CCc1c(O)cc2c(c1O)C(=O)CC(c1ccc(O)cc1)O2 (stereo not given) | . | 6 | . | 52* | 35 | -2
OC[C@H]1Nc2ccc(C#Cc3cccnc3)cc2[C@H]2NCC[C@H]21 | -1 | 1 | 0 | . | . | 13
CNc1ccc2oc(C[C@H]3O[C@@]4(CC[C@H]3C)O[C@H]([C@H](C)C(=O)c3ccc[nH]3)[C@H](C)C[C@H]4C)nc2c1C(=O)O | 0 | 43 | 0 | 53* | 104* | -10
CC(C)NC(=O)N1[C@@H]2c3ccc(-c4cccc(C(=O)N(C)C)c4)c(=O)n3C[C@H]1[C@H](CO)[C@H]2C(=O)O | . | -3 | 0 | . | . | 1
COC(=O)[C@H]1[C@H](CO)[C@H]2Cn3c(ccc(/C=C/c4ccccc4)c3=O)[C@@H]1N2C(=O)C1CC1 | . | 22 | 1 | . | . | -8
CN(Cc1cccc(-c2ccncc2)c1)C(=O)Oc1ccccc1Cl | . | . | . | 49 | 75* | .
Cn1cccc1/C=C1\C(=O)NC(=O)N(Cc2ccco2)C1=O | 0 | . | 0 | 2 | 23 | 12
COC(=O)[C@H]1[C@H](CO)[C@H]2Cn3c(ccc(C4=CCCCC4)c3=O)[C@@H]1N2CC1CC1 | . | -74 | 1 | . | . | 0
COCCCn1c(-c2ccc(OC)cc2)cc(C(=O)NC2CCCCCCC2)c1C | 0 | 23 | 0 | 9 | 64* | 22
CS(=O)(=O)N1C[C@@H]2C(c3ccc(Br)cc3)[C@H](C1)N2CC1CC1 (stereo not given in full) | 3 | . | 0 | . | . | .
CC(C)NC(=O)N1C[C@@H]2C(c3ccccc3)[C@H](C1)N2CC1CC1 (stereo not given in full) | 4 | . | 0 | . | . | .
Oc1c(Cl)cccc1Cc1cc(Cl)cc(Cl)c1O | -5 | 13 | 0 | 66* | 65* | -1
CCCCCN1C(=O)c2cc(OC)ccc2[C@@]2(C(=O)OCC)Cc3cc(OC)ccc3[C@@H]12 | 1 | 11 | 0 | 36 | 62* | 40
Oc1c(Br)c(Br)c(Br)c(Br)c1Br | . | . | . | 71* | 2 | .
Oc1c(Br)cc(Br)cc1Br | . | -2 | . | 14 | 6 | 1
NC(=O)c1cn(C2OC(CO)C(O)C2O)c2ncnc(N)c12 (stereo not given) | 53* | 55*! | 1 | 40 | 89* | 71*
SMILES | FN deposition inh | EWS-Fli inh | XiGFP reactiv | TROY NFkB inh | TWEAK-Fn14 inh | LGR2 inh
O=c1[nH]c2ccccc2n1C1CCN(C(c2cc3ccccc3o2)c2nnnn2-c2ccc3c(c2)OCCO3)CC1 (stereo not given) | 4 | 26 | 0 | 67* | 78* | 96*
O=C(Cc1ccccc1)N1CCCCN2[C@H](CO)[C@@H](c3ccc(C#Cc4ccccc4)cc3)[C@@H]2C1 | . | . | 0 | . | . | 28
Clc1ccc(C(c2ccc(Cl)cc2)n2cc[n+](CC(OCc3ccc(Cl)cc3Cl)c3ccc(Cl)cc3Cl)c2)cc1 (stereo not given) | -1 | 49 | 0 | 80* | 77* | 87*
COc1ccc(-c2ccc([C@@H]3[C@@H](CO)N4CCCCN(C(=O)Cc5ccncc5)C[C@H]34)cc2)cc1 | . | 3 | 0 | . | . | -5
O=C(Cc1cccnc1)N1CCCCN2[C@H](CO)[C@@H](c3ccc(C#CC4CCCC4)cc3)[C@@H]2C1 | . | 1 | 0 | . | . | 0
COc1ccc(-c2ccc3c(c2)CN(C(=O)NC2CCCCC2)Cc2cnnn2-3)cc1 | -4 | -7 | 0 | 4 | -4 | -17
COc1ccc(C#Cc2ccc([C@@H]3[C@@H](CO)N4CCCCN(C(=O)Cc5cccnc5)C[C@H]34)cc2)cc1 | . | -16 | 0 | . | . | 1
CNC(=O)Oc1ccc(-c2cn3cc(C)ccc3n2)cc1 | 8 | 70* | 0 | 33 | 64* | .
C/C(=C\c1ccc(N(C)C)cc1)[N+](=O)[O-] | . | 52* | . | 4 | 46 | 96*
COC(=O)[C@H]1[C@H](CO)[C@H]2Cn3c(ccc(-c4ccc(OC)cc4)c3=O)[C@@H]1N2C(=O)c1ccccc1F | . | 4 | 0 | . | . | -4
CC1=C2C[C@H]3[C@@H](CC=C4C[C@@H](O)CC[C@@]43C)[C@@H]2CC[C@]12O[C@@H]1C[C@H](C)CN[C@@H]1C2C (stereo not given in full) | . | 5 | . | . | . | .
O=C(Cc1cccnc1)N1CCCCN2[C@@H](CO)[C@@H](c3ccc(C#CC4CC4)cc3)[C@@H]2C1 | . | -9 | . | . | . | .
O=C(Cc1ccncc1)N1CCCCN2[C@@H](CO)[C@@H](c3ccc(C#CC4(O)CCCC4)cc3)[C@@H]2C1 | . | . | 0 | . | . | -19
COc1ccc(-n2nnnc2C(c2cc3ccccc3o2)N2CCC(n3c(=O)[nH]c4ccccc43)CC2)cc1 (stereo not given) | 3 | 36 | 0 | 68* | 103* | 76*
COC(=O)C1=C(c2ccc(F)cc2OCc2ccccc2)C[C@@H]2CC[C@H]1N2C(=O)N1CCCCC1 | -7 | 10 | 0 | -18 | 2 | 9
C=C1C(=O)O[C@H]2C[C@@H](C)[C@@H]3C=CC(=O)[C@@]3(C)C[C@H]12 | -8 | 59* | 0 | . | . | 82*
COC(=O)[C@@H]1[C@@H](CO)[C@@H]2Cn3c(cccc3=O)[C@H]1N2C(=O)C1CCCC1 | . | -4 | 1 | . | . | 5
COC(=O)[C@H]1[C@H](CO)[C@H]2Cn3c(ccc(-c4ccncc4)c3=O)[C@@H]1N2CCc1ccccc1 | . | -70 | 0 | . | . | -2
COC(=O)[C@@H]1[C@@H](CO)[C@@H]2Cn3c(ccc(/C=C/c4ccccc4)c3=O)[C@H]1N2C(=O)C1CC1 | . | 3 | 0 | . | . | -10

Source: PubChem (several laboratories)
